This is an account of results in ChEMBL document CHEMBL1141319, “Cinnamic ester derivatives from Oxalis pes-caprae (Bermuda buttercup)” (2007).

Activity calls are given as the source filed them. No cut-off for these calls is given here.

For experiment [1], the system named is Lactuca sativa. Nature of the experiment: Phytotoxicity against Lactuca sativa assessed as inhibition of seed germination relative to control. Type of experiment: functional. Also on record: concentration or dose not given beside the values. The essentials: (§1)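 Lettuce seeds (cv. Napoli V.F.), selected for uniformity, 25 per 50 mm dish on filter paper with 5 mL test solution in 10 mM MES pH 6. Tested at 10^-4 M, diluted to 10-5–10-7 M. Dishes sealed and kept at 25 °C in the dark, with germination counted daily for 5 days. Seedlings frozen at -20 °C before measuring. Four replicates with parallel controls; results given as % difference from control, Student's t test.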

Experiment [2] concerns Lactuca sativa. In words: Phytotoxicity against Lactuca sativa assessed as inhibition of root length at 0.1 mM relative to control. Type of experiment: functional. Also on record: scale not given: the % may be the effect or the level left. In short, it runs like this:
as §1

The subject of experiment [3] is Lactuca sativa. Nature of the experiment: Phytotoxicity against Lactuca sativa assessed as inhibition of shoot length at 100 uM relative to control. Type of experiment: functional. Also on record: scale not given: the % may be the effect or the level left. The essentials: as §1
In experiment [4] the test system is Lactuca sativa. In words: Phytotoxicity against Lactuca sativa assessed as inhibition of radical length at 0.1 uM to 0.1 mM relative to control. The arrangement: scale not given: the % may be the effect or the level left. Format: functional. In short, it runs like this:
as §1

For experiment [5], the system named is Lactuca sativa. Nature of the experiment: Phytotoxicity against Lactuca sativa assessed as inhibition of shoot length at 1 to 10 nM relative to control. Format: functional, organism-based.
For experiment [6], the system named is Lactuca sativa. In words: Phytotoxicity against Lactuca sativa assessed as inhibition of seed germination at 1 to 10 nM relative to control. Type of experiment: functional, organism-based.
Experiment [7] concerns Lactuca sativa. In words: Phytotoxicity against Lactuca sativa assessed as inhibition of shoot length at 0.1 uM to 0.1 mM relative to control. Format: functional. The arrangement: scale not given: the % may be the effect or the level left. In short, it runs like this:
as §1

The test system of experiment [8] is Lactuca sativa. In words: Phytotoxicity against Lactuca sativa assessed as inhibition of root length upto 0.1 uM relative to control. Format: functional, organism-based. The essentials: as §1

On to `COc1cc(/C=C/C(=O)Oc2cccc(O)c2)cc(OC)c1OC`, for which the Activity in the experiment with Lactuca sativa [1] is 10%; in the experiment on Lactuca sativa [2], “>=80%”; in the experiment on Lactuca sativa [3] it was 60%.

In the case of `COc1cccc(OC(=O)/C=C/c2cc(OC)c(OC)c(OC)c2)c1`, the Activity in the experiment on Lactuca sativa [1] is listed as 10%; in the experiment on Lactuca sativa [3], 60%.

Take `COc1cc(/C=C/C(=O)OCCO)cc(OC)c1OC`: the Activity with Lactuca sativa [1] amounted to 10%; with Lactuca sativa [3], 30%.

On to `COc1cc(/C=C/C(=O)Oc2cccc(O)c2)cc(OC)c1O`, for which the Activity with Lactuca sativa [1] is on record as 10%; in the experiment on Lactuca sativa [2], “>=80%”; in the experiment with Lactuca sativa [3] it was 60%.

As to `O=C(/C=C/c1ccc(O)c(O)c1)OCCO`, the Activity was 10% in the experiment with Lactuca sativa [1]; 100% in the experiment with Lactuca sativa [4]; “>=80%” in the experiment on Lactuca sativa [2]; 100% in the experiment with Lactuca sativa [7]; 100% in the experiment with Lactuca sativa [3]. In addition, the result in the experiment on Lactuca sativa [5] and in the experiment with Lactuca sativa [6] was inactive. Moreover, the outcome with Lactuca sativa [8] was Active.

`COc1cc(/C=C/C(=O)OCCO)cc(OC)c1O`: the Activity in the experiment with Lactuca sativa [1] was 10%; in the experiment on Lactuca sativa [3], 30%.

With `COc1cc(/C=C/C(=O)OCCOC(C)=O)cc(OC)c1OC`, the Activity in the experiment with Lactuca sativa [1] is reported as 10%; in the experiment on Lactuca sativa [2] it was “>=80%”; in the experiment on Lactuca sativa [3] it was 60%.
